Laboratory results as given in ChEMBL document CHEMBL5712908, “A genome-wide RNAi screen reveals essential therapeutic targets of breast cancer stem cells” (2019).
Activity calls are given as the source filed them. The rule behind the calls is not given here.

Experiments:
[1] = tested on: SUM-159-PT; assay: Anticancer activity against human SUM159 cells assessed as decrease in primary tumor sphere formation incubated for 72 hrs by Extreme limiting dilution analysis; assay type: functional, cell-based
Outline: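 Cells drug-treated in adherent culture for 72 h, then plated as single cells in ultra-low attachment 96-well plates in serum-free mammary epithelium basal medium. Plating at 25/10/5/3/2/1 cells per well, 18–36 wells per condition. Wells with ≥1 sphere after 10 days scored positive. Secondary spheres were made by dissociating primary spheres. Frequency by ELDA; n = 4; pairwise chi-square test.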

[2] = Antitumor activity against human S68 cells assessed as K-score by measuring ALDHbr cells by LSR2 cytometer; assay type: functional
Outline: (§1)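 Cell lines exposed for 72 h in adherent culture to a range of concentrations centred on the MTS-derived IC50. ALDHbr proportion measured by ALDEFLUOR flow cytometry (LSR2). K-score is the linear regression coefficient, on log10-transformed doses, between the untreated condition and the dose predicted to give a 50% decrease or increase in ALDHbr proportion versus control.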

[3] = Antitumor activity against human BrCa-MZ-01 cells assessed as K-score by measuring ALDHbr cells by LSR2 cytometer; assay type: functional; outline: as §1
[4] = tested on: SUM149PT; assay: Antitumor activity against human SUM149 cells assessed as K-score by measuring ALDHbr cells by LSR2 cytometer; assay type: functional; outline: as §1
[5] = tested on: SUM-159-PT; assay: Synergistic anticancer activity against human SUM159 cells assessed as decrease in primary tumor sphere formation at 62 nM incubated for 72 hrs in presence of salinomycin by Extreme limiting dilution analysis; assay type: functional
Outline: (§2)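 72 h adherent pretreatment (Sal/JQ1 62 nM/62 nM; docetaxel added at 2 nM where used), then single cells plated in ultra-low attachment 96-well plates in serum-free mammary epithelium basal medium at 25/10/5/3/2/1 cells/well (18–36 wells/condition). Wells with ≥1 sphere after 10 days scored positive; sphere-forming frequency by ELDA. Secondary spheres from dissociated primary spheres. n = 4; pairwise chi-square.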

[6] = tested on: SUM-159-PT; assay: Synergistic anticancer activity against human SUM159 cells assessed as decrease in docetaxel induced primary tumor sphere formation at 62 nM incubated for 72 hrs in presence of salinomycin by Extreme limiting dilution analysis; assay type: functional, cell-based; outline: as §2
[7] = tested on: SUM-159-PT; assay: Synergistic apoptosis in human SUM159 cells expressing ALDHbr at 500 nM incubated for 72 hrs in presence of salinomycin by ALDEFLUOR/YO-PRO-3/ Hoechst 33342 staining based high content imaging microscopic analysis; assay type: functional, cell-based
Outline: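 SUM159 cells seeded at 3,000 cells/well in collagen-coated 96-well plates. Drug added at 6, 24 and 48 h post-seeding. Cisplatin served as positive control and 0.1% v/v DMSO as vehicle control. At 72 h post-seeding, cells were stained with ALDEFLUOR, YO-PRO-3 (1/4,000) and Hoechst 33342 (10 μg/ml) in ALDEFLUOR buffer for 30 min at 37°C, then imaged on ice by high-content microscopy, 9 fields/well. DEAB set the ALDHbr gate. YO-PRO-3⁺ fraction per subpopulation was gated against untreated cells.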

[8] = tested on: SUM-159-PT; assay: Synergistic anticancer activity against human SUM159 cells at 500 nM incubated for 72 hrs in presence of salinomycin by ALDEFLUOR staining based flow cytometric analysis; assay type: functional, cell-based
[9] = tested on: SUM-159-PT; assay: Anticancer activity against human SUM159 cells expressing BFP assessed as reduction in ALDHbr cell at 5 to 500 nM by LSR2 cytometer analysis; assay type: functional, cell-based; conditions: dose 5-500 nM
[10] = tested on: Breast cancer cell line; assay: Antitumor activity against human CRCM434 negative breast cancer cells orthotopically xenografted in NSG mouse model of PDX assessed as reduction in tumor volume at 50 mg/kg, ip 5 out of 7 for 2 weeks; assay type: functional, organism-based
Outline: (§3)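 Chemo-naïve triple-negative PDX cells injected at 100,000 per fat pad, two fat pads per NSG mouse. At ~80 mm³ tumours, mice received i.p. 3 mg/kg daily for 14 days or 50 mg/kg 5 of 7 days for 2 weeks; placebo was DMSO/HPCD 10% (1:9). Five mice (10 tumours) per group. Tumour growth monitored; after 2 weeks tumours dissociated, mouse cells excluded via anti-H2Kd, ALDHbr measured by ALDEFLUOR flow cytometry and normalised to vehicle.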

[11] = tested on: Breast cancer cell line; assay: Synergistic antitumor activity against human CRCM434 negative breast cancer cells orthotopically xenografted in NSG mouse model of PDX assessed as reduction in tumor volume at 50 mg/kg, ip 5 out of 7 for 2 weeks cotreated with salinomycin; assay type: functional, organism-based
Outline: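 Orthotopic PDX in NSG mice, 100,000 cells per fat pad, two pads per mouse; treatment from ~80 mm³ tumours with salinomycin i.p. 3 mg/kg daily 14 days, JQ1 i.p. 50 mg/kg 5 of 7 days for 2 weeks, or combination, against placebo DMSO/HPCD 10% (1:9). Tumour growth monitored; n = 10 tumours per group.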

[12] = tested on: Breast cancer cell line; assay: Antitumor activity against patient-derived breast cancer cells orthotopically xenografted in NSG mouse model of PDX assessed as reduction in Ki67 cells at 50 mg/kg, ip 5 out of 7 for 2 weeks by Immunostaining analysis; assay type: functional, organism-based; conditions: Homo sapiens
Outline: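 Paraffin sections of PDX tumours from 2-week-treated mice. Citrate pH 6 antigen retrieval, then Ki67 immunoperoxidase staining with DAB and haematoxylin counterstain. Proportion of Ki67+ cells quantified; n = 3; t-test.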

[13] = tested on: Breast cancer cell line; assay: Antitumor activity against human CRCM434 negative breast cancer cells orthotopically xenografted in NSG mouse model of PDX assessed as reduction ALDHbr cells at 50 mg/kg, ip 5 out of 7 for 2 weeks by LSR2 cytometer analysis; assay type: functional, organism-based; outline: as §3
[14] = tested on: Breast cancer cell line; assay: Antitumor activity against human CRCM494 negative breast cancer cells orthotopically xenografted in NSG mouse model of PDX assessed as reduction ALDHbr cells at 50 mg/kg, ip 5 out of 7 for 2 weeks by LSR2 cytometer analysis; assay type: functional, organism-based; outline: as §3
[15] = tested on: Breast cancer cell line; assay: Synergistic antitumor activity against human CRCM434 negative breast cancer cells orthotopically xenografted in NSG mouse model of PDX assessed as reduction ALDHbr cells at 50 mg/kg, ip 5 out of 7 for 2 weeks cotreated with salinomycin by LSR2 cytometer analysis; assay type: functional
[16] = tested on: Breast cancer cell line; assay: Antitumor activity against human reimplanted CRCM434 negative breast cancer cells orthotopically xenografted in NSG mouse model of PDX assessed as reduction tumor volume at 50 mg/kg, ip 5 out of 7 for 2 weeks by limiting dilation analysis; assay type: functional, organism-based
Outline: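 After 2 weeks of i.p. treatment (3 mg/kg daily or 50 mg/kg 5 of 7 days), dissociated PDX tumour cells reimplanted into secondary NSG mice at 50, 500 or 5,000 cells. A mouse counted as tumour-bearing once a tumour reached 10 mm. bCSC frequency per 10,000 cells estimated by ELDA; pairwise chi-square test.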

[17] = tested on: Breast cancer cell line; assay: Synergistic antitumor activity against human CRCM404 negative breast cancer cells xenografted in NSG mouse model of PDX assessed as reduction metastasis formation in liver at 50 mg/kg, ip 5 out of 7 for 2 weeks cotreated with salinomycin; assay type: functional, organism-based
Outline: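 Luciferase-expressing PDX cells sorted H2Kd⁻ and viable, 100,000 in 100 μl PBS injected in NSG tail vein. From the next day, salinomycin 3 mg/kg i.p. daily and/or JQ1 50 mg/kg i.p. 5 of 7 days for 2 weeks. Lungs and liver imaged by bioluminescence after i.p. luciferin 30 mg/kg; normalised photon flux; 10 mice/group; Wilcoxon test.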

Cc1sc2c(c1C)C(c1ccc(Cl)cc1)=N[C@@H](CC(=O)OC(C)(C)C)c1nnc(C)n1-2
Activity [1]: Active
Activity [2]: -0.15
Activity [3]: -0.03
Activity [4]: -0.13
fold change (FC) [5]: 2.4
Activity [6]: Active
Activity [7]: Active
Activity [8]: inactive
Activity [9]: Active
Activity [10]: Active
Activity [11]: Active
Activity [12]: Active
Activity [13]: Active
Activity [14]: Active
fold change (FC) [15]: 2
Activity [16]: Active
Activity [17]: Active
